From paper PMC5616206 (Toxicology Reports, 2016)
“Also recorded” adds a separate entry of the source.

Tested on: Male and Female Hsd:ICR (CD-1) mice, bone marrow PCEs
Test: In vivo micronucleus assay in mice, S9229
In short: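 Hsd:ICR (CD-1) mice were gavaged once with the test compound suspended in 1% methylcellulose (20 mL/kg) in both the range-finding and definitive phases. The definitive phase used 0, 500, 624, 1352 and 2000 mg/kg bw, 5/sex/group, with bone marrow sampled at 24 h. Additional vehicle, 1352 and 2000 groups were sampled at 48 h. Femoral marrow smears were stained with acridine orange and scored for mnPCEs and PCE/TE ratio. Cyclophosphamide 50 mg/kg was the positive control.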

Q: What does the source list for `COC[C@@H](CC(C)C)NC(=O)c1ccc(C)c(C)c1` [S9229, (R)-N-(1-methoxy-4-methylpentan-2-yl)-3,4-dimethylbenzamide]?
A: Micronucleus formation (in vivo), Result (500, 624, 1352, 2000 mg/kg bw (oral)): neither clastogenic nor aneugenic; also recorded: Negative; well tolerated highest dose tested (preliminary dose range finding, oral, male and female mice): 2000 mg/kg bw
